Here are results for 16 compounds from ChEMBL document CHEMBL2380204, “Discovery of a new HIV-1 inhibitor scaffold and synthesis of potential prodrugs of indazoles” (Bioorg Med Chem Lett, 2013).

Molecules are shown by their SMILES. ≈ marks a conversion by molar mass, not a printed value.

Data set [1] can be described thus: Therapeutic index, ratio of TC50 for human MT4 cells to EC50 for Human immunodeficiency virus 1 NL43 infected in human MT4 cells. The data set is classed as cell-based. The following applies: read-out: TI. The essentials:
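Index calculated as TC50/EC50. TC50 and EC50 are each the mean of two experiments.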

A short description of data set [2]: Cytotoxicity against human MT4 cells by WST1 assay. Type of data set: cell-based. Conditions: read-out: TC50 (the source's name). The essentials: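 TC50 defined as 50% toxic concentration. Values are the mean of two experiments, with SD normally under 20%.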
The test system of data set [3] is Human immunodeficiency virus 1. The experiment in a line: Antiviral activity against 0.0005 MOI Human immunodeficiency virus 1 NL43 infected in human MT4 cells assessed as protection against virus-induced cytopathicity after 4 days by WST1 assay. The data set is classed as functional, organism-based. Conditions: Human immunodeficiency virus 1, NL43, MT4, 96 h. The method in brief:
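Antiviral EC50 defined as 50% effective concentration. Values are the mean of two experiments, with SD normally under 20%.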
(In general: Damage to the host cells serves as the signal in cytopathic effect assays.)

Data set [4] can be described thus: Metabolic stability in mouse liver microsomes after 40 mins by LC-MS/MS analysis. Type of data set: ADME, Microsome. The following applies: read-out: Stability.
Data set [5] is described as follows: Aqueous solubility in phosphate buffer at pH 7.4. The data set is classed as physicochemical. The essentials:
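Aqueous solubility measured in phosphate buffer at pH 7.4 as a preliminary screen. Reported in µM.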

Data set [6] is described as follows: Chemical stability in phosphate buffer after 40 mins at pH 7.4. Type of data set: physicochemical. Conditions: pH 7.4, 40 min. The method in brief: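 Compound incubated in phosphate buffer at pH 7.4 and 37 °C for 40 min. Hydrolysis monitored.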
The next data set has as its system Plasma. As to the kind of experiment: Prodrug activation in 80% phosphate buffered human plasma assessed as compound remaining after 40 mins at pH 7.4. The data set is classed as cell-free. The following applies: pH 7.4, 40 min. The essentials: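 Incubated in phosphate-buffered 80% human plasma at pH 7.4 and 37 °C. Percent of compound remaining measured at 40 min, along with time-dependent formation of the parent indazole.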

As a reminder, the EC50 is the concentration needed to bring the measured effect to its halfway point. For `COc1ccccc1-c1cnc(Nc2ccc3[nH]ncc3c2)o1`, the selectivity ratio in data set [1] was more than 1. Moreover, in data set [2], the CC50 was more than 100 µM. Besides, the EC50 in data set [3] was 100 µM.

On to `Clc1ccccc1-c1cnc(Nc2ccc3[nH]ncc3c2)o1`, for which the selectivity ratio in data set [1] is more than 11. For the same compound, in data set [2], the CC50 is more than 100 µM. In addition, the EC50 in data set [3] was found to be 9 µM.

In the case of `COc1cccc(-c2nc(Nc3ccc4[nH]ncc4c3)c3c(F)cccc3n2)c1`, the selectivity ratio in data set [1] was determined as 10. The EC50 in data set [3] turned out to be 11 µM.

Regarding `c1cc2[nH]ncc2cc1Nc1ncc(-c2ccc3c(c2)OCO3)o1`, in data set [1], the selectivity ratio amounted to 31. Moreover, the CC50 in data set [2] came out at 83 µM. For the same compound, in data set [3], the EC50 is 2.7 µM.

With `COc1cc(-c2cnc(Nc3ccc4[nH]ncc4c3)o2)ccc1Cl`, in data set [1], the selectivity ratio came out at 53. In data set [2], the CC50 was 80 µM. Further, in data set [3], the EC50 was 1.5 µM.

With `COc1ccc(-c2cnc(Nc3ccc4[nH]ncc4c3)o2)cc1OC`, in data set [1], the selectivity ratio was determined as 50. Besides, the CC50 in data set [2] is 21 µM. Moreover, the EC50 in data set [3] stood at 0.42 µM.

Take `Clc1ccc(-c2cnc(Nc3ccc4[nH]ncc4c3)o2)cc1Cl`: the selectivity ratio in data set [1] is more than 2.9. Further, in data set [2], the CC50 was more than 100 µM. The EC50 in data set [3] stood at 35 µM.

For `c1ccc(-c2cnc(Nc3ccc4[nH]ncc4c3)o2)cc1`, in data set [4], the remaining at 40 min was determined as 9%. Also, the selectivity ratio in data set [1] was more than 45. Further, the CC50 in data set [2] is more than 90 µM. In addition, in data set [3], the EC50 worked out at 2 µM.

On to `O=C(NCc1ccc([N+](=O)[O-])cc1F)Nc1ccc2[nH]ncc2c1`, for which the selectivity ratio in data set [1] was 15. In addition, the EC50 in data set [3] worked out at 6 µM.

Consider `COc1ccc(-c2cnc(Nc3ccc4[nH]ncc4c3)o2)cc1`, for which the selectivity ratio in data set [1] was more than 1. In addition, the CC50 in data set [2] was more than 100 µM. Besides, the EC50 in data set [3] was determined as 100 µM.

Consider `O=[N+]([O-])c1ccc(N2CCCC(Nc3ccc4[nH]ncc4c3)C2)c(F)c1` (configuration not stated), for which, in data set [1], the selectivity ratio came to 10. The EC50 in data set [3] amounted to 13 µM.

For orientation: solubility means the concentration that dissolves in the medium under given conditions. High values mean a readily soluble substance, low ones a poorly soluble substance. The compound `Clc1ccc(-c2cnc(Nc3ccc4[nH]ncc4c3)o2)cc1` yielded a solubility in data set [5] of 0.2 µM (≈ 0.0621 µg/mL). Besides, the remaining at 40 min in data set [4] was 83%. Also, the selectivity ratio in data set [1] is more than 30. Also, the CC50 in data set [2] was more than 90 µM. In data set [3], the EC50 came to 3 µM.

In the case of `O=C(O)CCC(=O)OCn1ncc2cc(Nc3ncc(-c4ccc(Cl)cc4)o3)ccc21`, the results for the Stability result (in data set [6]; in the data set on Plasma) were “Stable” and 35%, respectively. In addition, the solubility in data set [5] is 60 µM (≈ 26.5 µg/mL).

Regarding `O=C(O)c1ccccc1C(=O)OCn1ncc2cc(Nc3ncc(-c4ccc(Cl)cc4)o3)ccc21`, the Stability result with Plasma is “Stable”. The solubility in data set [5] worked out at 66 µM (≈ 32.3 µg/mL).

Regarding `Clc1cccc(-c2cnc(Nc3ccc4[nH]ncc4c3)o2)c1`, the selectivity ratio in data set [1] was more than 1.9. For the same compound, the CC50 in data set [2] is more than 100 µM. In addition, in data set [3], the EC50 turned out to be 54 µM.

With `COc1cccc(-c2cnc(Nc3ccc4[nH]ncc4c3)o2)c1`, the selectivity ratio in data set [1] was more than 45. Further, the CC50 in data set [2] is more than 90 µM. For the same compound, the EC50 in data set [3] was 2 µM.
